Bioassay records: PubChem BioAssay, several laboratories
Many of the other results were omitted from the sample, so hits are more common in it than they were.
TLR4-MyD88 BLA = inhibitors of TLR4-MyD88 association in cells, primary screen, cell-based, HeLa CL3-4, BLA complementation, FRET ratio | HeLa CL3-4 TLR4/MyD88 BLA complementation | Toll-like receptor 4 (Homo sapiens) + Myeloid differentiation primary response protein … | inhibition, % at 8.4 µM | 0.18% of 200,000 active | AID 861, 2007; in the data active means inhibition above about 25%;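 further: 0% = vehicle and 100% = reference inhibitor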
NOD2-RIPK2 inh = NOD2-RIPK2 binding disruptors in cells, primary screen, fluorescence, CHO cells, BLA complementation; AID 624267, 2012; inhibition, % at 4.98 µM; CCF4 ratio; 0.38% of 360,000 active; in the data active means inhibition above about 21%;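 further: 0% = vehicle only and 100% = reference blocker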
CHOP inh = inhibitors of CHOP promoter induction, primary screen, cell-based, unfolded protein response, luciferase reporter. CHO-K1 CHOP-promoter luciferase, tunicamycin-induced, 15-18 h. inhibition, % at 10 µM. 3.8% of 220,000 active. AID 2732, 2010;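 active means compounds that reduced the stress-induced luciferase reporter signal by more than about 70% of percent inhibition, limit read from the data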;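 further: 0% = tunicamycin plus vehicle and 100% = wells without tunicamycin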
TLR9-MyD88 block = inhibitors of TLR9-MyD88 association in cells, primary screen, cell-based, CHO, BLA complementation, fluorescence | AID 504734, 2011 | inhibition, % at 4.98 µM | CCF4 FRET ratio | 0.21% of 340,000 active;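 active means inhibition above the mean over all tested compounds plus 3 SD, cut at about 21% in these data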;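 further: 0% = DMSO only wells and 100% = clavulanate BLA inhibitor control wells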
CHOP UPR activ = activators of apoptotic CHOP UPR arm, primary screen, cell-based, CHO-CHOP luciferase reporter, luminescence, uHTS; UPR activation; percent of tunicamycin response over DMSO baseline; activation, % at 10 µM; 0.34% of 330,000 active; AID 449763, 2010;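 active means at 10 µM dose, activation of 40% or more, normalized to positive control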;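 further: 100% = tunicamycin at 10 µg/mL and 0% = DMSO alone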
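System: CHO CHOP reporter cells. Amount: 500 cells per well. Buffer or medium: F12 medium, 10% FBS. Compound dosing: one dose, 10 µM in 0.5% DMSO. Incubation: 6 h compound exposure at 37 °C after overnight seeding. Technique: Steady-Glo luciferase luminescence. Benchmarks: tunicamycin and DMSO controls.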
UPR XBP1 act = activators of adaptive XBP1 UPR arm, primary screen, cell-based, CHO-XBP1 luciferase reporter, luminescence, uHTS. IRE1-XBP1 UPR activation; percent of tunicamycin response, DMSO as zero. activation, % at 20 µM. 0.33% of 330,000 active. AID 463104, 2010;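 active means versus positive control, 20 µM dose yields 30% or more activation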;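 further: 100% = tunicamycin at 10 µg/mL and 0% = DMSO only wells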
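Signal: luciferase luminescence; Assay system: CHO-XBP1 luciferase reporter cells; Amount: one thousand reporter cells per well; Dosing: 20 µM single concentration, DMSO 1%; Benchmarks: high control tunicamycin 10 µg/mL final, low control DMSO vehicle only; Schedule: 6 h compound exposure at 37 °C, 5% CO2; Evaluation: percent activation relative to tunicamycin reference.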
The depositor's hits bear a star; ! = repeats disagree.

Screening Cc1ccc(/C=N/N2CCN(Cc3ccccc3)CC2)o1 returned TLR4-MyD88 BLA -6, NOD2-RIPK2 inh 6, CHOP inh -11, TLR9-MyD88 block -2, CHOP UPR activ 1 and UPR XBP1 act 3.
Screening CCCOc1ccc(NC(=O)CC2C(=O)N(CC)C(=S)N2CCCN2CCN(Cc3ccccc3)CC2)cc1 (stereo not given) returned TLR4-MyD88 BLA -17, NOD2-RIPK2 inh 10, CHOP inh 92*, TLR9-MyD88 block 7, CHOP UPR activ 2 and UPR XBP1 act 4.
Screening C=CCc1cccc(C=Nc2c[nH]c(=O)[nH]c2=O)c1O returned NOD2-RIPK2 inh -9, TLR9-MyD88 block -5, CHOP UPR activ 2 and UPR XBP1 act -2.
Screening O=[N+]([O-])c1ccc(O)c(/C=N/Nc2ccc(Cl)nn2)c1 returned TLR4-MyD88 BLA 2, NOD2-RIPK2 inh -3, CHOP inh 75*, TLR9-MyD88 block -5, CHOP UPR activ 19 and UPR XBP1 act 5.
Cc1[nH]n(-c2ccc(Cl)cc2)c(=O)c1N=Nc1cccnc1 was read as NOD2-RIPK2 inh -4, CHOP inh 90*, TLR9-MyD88 block 2, CHOP UPR activ 3 and UPR XBP1 act 1.
Screening CC(C)C[C@@H]1NC(=O)[C@H](Cc2ccccc2)N(C)C(=O)[C@H](C)NC(=O)c2ccccc2NC(=O)[C@H](Cc2ccc(O)cc2)N(C)C1=O returned NOD2-RIPK2 inh -6, CHOP inh 2, TLR9-MyD88 block -4, CHOP UPR activ 8 and UPR XBP1 act 1.
COc1cccc2cc(-c3cn4ccc(C)cc4n3)c(=O)oc12 was read as TLR4-MyD88 BLA -2, NOD2-RIPK2 inh -6, TLR9-MyD88 block -1, CHOP UPR activ 1 and UPR XBP1 act -2.
`Cc1ccc(C(=O)NNC(=O)CSc2nc(N)cc(N)n2)cc1` gave TLR4-MyD88 BLA 14, NOD2-RIPK2 inh -2, CHOP inh 9, TLR9-MyD88 block -14, CHOP UPR activ 0 and UPR XBP1 act -1.
For O=C1/C(=C\c2ccco2)CCC/C1=C\c1ccco1 the results were TLR4-MyD88 BLA 1, NOD2-RIPK2 inh 0, CHOP inh 87*, TLR9-MyD88 block -1, CHOP UPR activ 4 and UPR XBP1 act 4.
For O=C(c1cccc(Cl)c1)c1nn(-c2ccccc2)c(=O)cc1C(F)(F)F the results were TLR4-MyD88 BLA 0, NOD2-RIPK2 inh 0, CHOP inh 85*, TLR9-MyD88 block -7, CHOP UPR activ 2 and UPR XBP1 act 4.
For Brc1ccc2ncnc(NCc3ccccc3)c2c1 the results were TLR4-MyD88 BLA -10, NOD2-RIPK2 inh -6, CHOP inh 87*, TLR9-MyD88 block -1, CHOP UPR activ 0 and UPR XBP1 act -1.
Screening CCOc1ccc(NC(=O)CSc2nc3cc(C(=O)NCC4CCCO4)ccc3c(=O)n2CC2CCCO2)cc1 (stereo not given) returned NOD2-RIPK2 inh -11 and TLR9-MyD88 block -2.
`O=C(CCN1CCN(Cc2ccccc2)CC1)Nc1ccc(OCc2ccccc2)cc1` gave TLR4-MyD88 BLA 6, NOD2-RIPK2 inh -5, CHOP inh 70*, TLR9-MyD88 block 1, CHOP UPR activ 3 and UPR XBP1 act -3.
`COc1ccc(CCC(C)Nc2cccc(C)c2)cc1` (stereo not given) gave TLR4-MyD88 BLA -18, NOD2-RIPK2 inh -5, CHOP inh 82*, TLR9-MyD88 block 3, CHOP UPR activ 2 and UPR XBP1 act -2.
Cc1cc(C(=O)CSc2nc3ccccc3o2)c(C)n1C1CC1 was read as TLR4-MyD88 BLA -5, NOD2-RIPK2 inh 3, CHOP inh -36, TLR9-MyD88 block 4, CHOP UPR activ 6 and UPR XBP1 act 6.
`O=C(CCS(=O)(=O)c1ccccc1)NC12CC3CC(CC(C3)C1)C2` gave TLR4-MyD88 BLA -5, NOD2-RIPK2 inh -1, CHOP inh 74*, TLR9-MyD88 block -13, CHOP UPR activ 3 and UPR XBP1 act -1.
Screening CCCCNC(=O)C1CCC(CNc2nc(=S)[nH]c3ccccc23)CC1 (stereo not given) returned TLR4-MyD88 BLA 1, NOD2-RIPK2 inh -3, CHOP inh 23, TLR9-MyD88 block 0, CHOP UPR activ 3 and UPR XBP1 act 0.
`Cc1cccc(-c2nnc(-c3ccc4ccccc4c3)o2)c1` gave NOD2-RIPK2 inh 1 and TLR9-MyD88 block 5.
Screening CCC(=O)N=c1sc2cc(F)cc(F)c2n1C returned TLR4-MyD88 BLA 13, NOD2-RIPK2 inh -5, TLR9-MyD88 block 1, CHOP UPR activ 7 and UPR XBP1 act 2.
`Cc1cc(C)nc(Nc2ncc(O)n2-c2ccc(C)c(Cl)c2)n1` gave TLR4-MyD88 BLA 0, NOD2-RIPK2 inh 1, CHOP inh 80*, TLR9-MyD88 block 0, CHOP UPR activ 2 and UPR XBP1 act 1.
For COc1ccc(/C=C/c2nc(-c3ccccc3O)n[nH]2)cc1 the results were TLR4-MyD88 BLA -16, NOD2-RIPK2 inh -8, CHOP inh 79*, TLR9-MyD88 block -8, CHOP UPR activ 6 and UPR XBP1 act 3.
Screening O=S1(=O)NC[C@]23C[C@H](c4ccc(F)cc4)[C@@H](C[C@@H]21)O3 returned NOD2-RIPK2 inh -4, CHOP inh 3, TLR9-MyD88 block 7, CHOP UPR activ 0 and UPR XBP1 act 3.
Cc1cc2occ(CC(=O)NCc3cccs3)c2cc1C(C)C was read as TLR4-MyD88 BLA 5, NOD2-RIPK2 inh -3, CHOP inh 24, TLR9-MyD88 block -5, CHOP UPR activ 0 and UPR XBP1 act -2.
CCC1C/C(=C\c2cccnc2)C(=O)/C(=C/c2cccnc2)C1 (stereo not given) was read as TLR4-MyD88 BLA -13, NOD2-RIPK2 inh 11, CHOP inh 106* and TLR9-MyD88 block 8.
`O=C(O/N=C1\C(=O)N(c2ccccc2)c2ccccc21)C1CC1` gave TLR4-MyD88 BLA -8, NOD2-RIPK2 inh 5, CHOP inh 73*, TLR9-MyD88 block 21, CHOP UPR activ 0 and UPR XBP1 act 0.
Cc1cc(C(=O)N/N=C/c2cc(Br)cc(Br)c2OC(=O)c2ccccc2)n[nH]1 was read as TLR4-MyD88 BLA 3, CHOP inh 81*, CHOP UPR activ 6 and UPR XBP1 act 5.
Screening CCOC(=O)Cc1csc(NC(=O)c2csc3c2CCCC3)n1 returned TLR4-MyD88 BLA 13, NOD2-RIPK2 inh -11, CHOP inh 76*, TLR9-MyD88 block -7, CHOP UPR activ 1 and UPR XBP1 act 0.
COC(=O)C1=NN(c2ccc(C)cc2)C2C(=O)N(c3ccccc3OC)C(=O)C12 (stereo not given) was read as NOD2-RIPK2 inh -11, CHOP inh 6, TLR9-MyD88 block -4, CHOP UPR activ 1 and UPR XBP1 act -4.
